Laboratory results: ChEMBL document CHEMBL1135879 (J Med Chem, 2002)

Experiments:
[1] = target: T1, Amine oxidase [flavin-containing] B (Bos taurus, UniProt P56560); experiment: Inhibition of bovine brain mitochondrial Monoamine oxidase B (MAO-B) compared to toloxatone
T1 sequence (P56560 whole entry): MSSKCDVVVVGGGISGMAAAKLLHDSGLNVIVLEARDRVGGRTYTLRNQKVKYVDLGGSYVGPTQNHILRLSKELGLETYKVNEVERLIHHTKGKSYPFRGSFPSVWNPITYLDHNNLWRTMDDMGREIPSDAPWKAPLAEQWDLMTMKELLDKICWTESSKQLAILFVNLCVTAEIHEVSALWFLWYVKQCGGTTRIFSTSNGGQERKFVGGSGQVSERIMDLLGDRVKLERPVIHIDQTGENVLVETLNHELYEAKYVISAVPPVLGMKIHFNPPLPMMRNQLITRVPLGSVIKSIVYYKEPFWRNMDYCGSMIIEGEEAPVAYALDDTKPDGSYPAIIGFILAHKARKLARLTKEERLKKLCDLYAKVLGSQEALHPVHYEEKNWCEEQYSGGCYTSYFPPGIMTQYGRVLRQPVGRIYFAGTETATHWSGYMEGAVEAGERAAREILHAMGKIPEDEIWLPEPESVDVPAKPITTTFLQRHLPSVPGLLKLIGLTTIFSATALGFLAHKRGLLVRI
Method in brief: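 Bovine brain mitochondrial fractions were isolated by the Basford method. To leave MAO-B activity, fractions were preincubated 30 min at 38 °C with 1 μM clorgyline. Inhibitors in DMSO were preincubated 30 min before kynuramine was added, then incubated 30 min more. Fluorimetric read-out was used and Ki values determined.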

[2] = target: T2, Amine oxidase [flavin-containing] A (Bos taurus, UniProt P21398); experiment: Inhibition of bovine brain mitochondrial Monoamine oxidase A (MAO-A) compared to toloxatone
T2 sequence (P21398 whole entry): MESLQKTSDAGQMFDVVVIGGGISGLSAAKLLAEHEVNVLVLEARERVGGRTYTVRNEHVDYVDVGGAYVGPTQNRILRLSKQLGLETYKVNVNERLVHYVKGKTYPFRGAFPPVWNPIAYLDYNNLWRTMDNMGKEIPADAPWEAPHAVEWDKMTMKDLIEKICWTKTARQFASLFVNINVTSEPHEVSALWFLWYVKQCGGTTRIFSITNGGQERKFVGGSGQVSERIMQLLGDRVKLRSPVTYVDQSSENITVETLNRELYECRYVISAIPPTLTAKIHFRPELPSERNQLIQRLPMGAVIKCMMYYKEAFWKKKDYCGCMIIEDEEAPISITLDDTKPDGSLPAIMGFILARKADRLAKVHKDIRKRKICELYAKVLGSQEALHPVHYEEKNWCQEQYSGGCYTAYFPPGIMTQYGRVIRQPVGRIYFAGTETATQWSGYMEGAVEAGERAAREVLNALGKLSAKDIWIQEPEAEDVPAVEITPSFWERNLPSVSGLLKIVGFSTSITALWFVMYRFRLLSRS
Method in brief: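 Bovine brain mitochondria were isolated by the Basford method. To isolate MAO-A, fractions were preincubated 30 min at 38 °C with 1 μM L-deprenyl. Inhibitors in DMSO were preincubated 30 min, then kynuramine substrate was added, with 30 min further incubation. Product was read fluorimetrically and Ki values derived.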

Ki [1] | Ki [2] | Compound
0.22 µM | 0.0025 µM | COC[C@@H]1CN(c2ccc(OCC[C@H](O)C(F)(F)F)cc2)C(=O)O1 [(R/R)BEFLOXATONE]
2 µM | 1.2 µM | O=C1O[C@H](CO)CN1n1cccc1
9 µM | 0.09 µM | O=C1O[C@@H](CO)CN1n1cccc1
4.4 µM | 53 µM | NC[C@H]1CN(n2cccc2)C(=O)O1
23 µM | 1 µM | COC[C@@H]1CN(n2cccc2)C(=O)O1
140 µM | 40 µM | CN(C)C[C@H]1CN(n2cccc2)C(=O)O1
2 µM | 0.27 µM | O=C1O[C@@H](CO)CN1n1cccc1.O=C1O[C@H](CO)CN1n1cccc1
200 µM | 0.2 µM | [N-]=[N+]=NC[C@H]1CN(n2cccc2)C(=O)O1
34 µM | 1.2 µM | NC[C@@H]1CN(n2cccc2)C(=O)O1
24 µM | 2.5 µM | [N-]=[N+]=NC[C@@H]1CN(n2cccc2)C(=O)O1
50 µM | 0.0049 µM | COC[C@H]1CN(n2cccc2)C(=O)O1
